Sampled rows, rich in hits. Any-hit rate of the full collection: about 2.3%.
ASAP1 inh – ASAP1 ArfGAP inhibition; ASAP1-stimulated ARF1 GTP hydrolysis, GDP FP detection; inhibition, % at 16.5 µM; actives 0.19% (n = 360,000); AID 624377; in the data active = inhibition above about 25%
Target sequence (Q9ULH1 325-724 limits assumed): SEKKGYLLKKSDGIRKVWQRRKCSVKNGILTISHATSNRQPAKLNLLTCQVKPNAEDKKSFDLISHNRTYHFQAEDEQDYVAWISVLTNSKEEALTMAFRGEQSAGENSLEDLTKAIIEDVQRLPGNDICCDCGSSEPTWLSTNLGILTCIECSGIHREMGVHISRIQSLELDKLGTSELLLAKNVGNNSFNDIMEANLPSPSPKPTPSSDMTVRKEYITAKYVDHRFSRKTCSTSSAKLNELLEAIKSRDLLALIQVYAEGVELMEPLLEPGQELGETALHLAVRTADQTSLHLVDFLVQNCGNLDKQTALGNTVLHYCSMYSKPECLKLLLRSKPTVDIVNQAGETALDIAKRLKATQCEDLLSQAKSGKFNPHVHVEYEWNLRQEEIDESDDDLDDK
ARFGAP1 inhibitor – rat ARFGAP1 inhibition. Q62848. Arfgap1-stimulated ARF1 GTP hydrolysis, GDP FP detection. inhibition, % at 16.5 µM. actives 0.26% (n = 360,000). AID 651572;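 active = inhibition above a per-plate limit, mean inhibition of low control wells plus 3 SD, cut at about 25% in these data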
Target sequence (Q62848 1-136 limits assumed): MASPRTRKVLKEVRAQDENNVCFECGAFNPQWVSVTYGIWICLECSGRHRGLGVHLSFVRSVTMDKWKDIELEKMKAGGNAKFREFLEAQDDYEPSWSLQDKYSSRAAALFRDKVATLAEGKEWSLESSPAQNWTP
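Material: truncated rat Arfgap1 GAP domain; Incubation: compound-enzyme preincubation 20 min, reaction 120 min, detection 60 min, 25 °C; Read-out: percent inhibition of Arfgap1-stimulated GTP hydrolysis; Technique: FP, GDP Alexa 633 tracer displaced from anti-GDP antibody, 620/688 nm; Controls: No-Arfgap1 wells (100%) versus DMSO full-reaction wells (0%); Replication: single well per compound.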
Calb FLC – C. albicans growth modulation with fluconazole. C. albicans CaCi-2 + fluconazole, Alamar Blue growth, 48 h. growth inhibition, % (test concentration not listed). actives 0.57% (n = 300,000);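 active = growth inhibition above about 58% in most replicates, limit read from the data, passing the limit was not always enough; inconclusive = exactly half the replicates above a set limit; inactive = most replicates below a set limit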;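 also: all wells also contain fluconazole at 8 µg/ml as a sub-toxic cotreatment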
sPLA2-III inh – Inhibits HGIII-sPLA2 liposome hydrolysis, primary screen; QFRET BODIPY PC-A2 liposome hydrolysis, fluorescence; inhibition, % at 12.2 µM; actives 0.56% (n = 370,000); AID 743126;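 active = inhibition above mean plus 3 SD of compounds lying within the high and low control bounds, cut at about 19% in these data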
SKKanGAS inh – inhibitors of SKKanGAS S. pyogenes growth in kanamycin (SK-promoter or general growth effect); BacTiter-Glo, 6 h; inhibition, % at 7.5 µM; actives 1.3% (n = 300,000); AID 1662;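 active = mean replicate score, as percent of positive control median, at least 50; inconclusive = mean below 50 but one replicate at or above 50; inactive = mean and every replicate below 50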;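 also: strain carries kanamycin resistance gene driven by streptokinase promoter and grows in 40 µg/ml kanamycin; loss of luminescence reflects streptokinase promoter inhibition or plain growth inhibition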
ASAP1 inh confirm – confirmation of human ASAP1 inhibitors; shares compounds with ASAP1 inh; ASAP1-stimulated Arf1 GTPase, GDP fluorescence polarization; inhibition, % at 16.5 µM; actives 37% (n = 620); AID 624431;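 active = mean inhibition over triplicates exceeds the hit threshold derived for the earlier primary screening run, cut at about 25% in these data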
A number is an active result.

What do the screens show for `COc1cc(/C=C2\SC(c3ccc(C)cc3)=NC2=O)cc(OC)c1O`?
ASAP1 inh: 24.8; ARFGAP1 inhibitor: inactive; Calb FLC: inactive; sPLA2-III inh: inactive; SKKanGAS inh: inactive; ASAP1 inh confirm: 36.4

Results for CCCOc1cc2c(C#N)c(N3CCCC3)nc(N)c2c(N)n1 ?
ASAP1 inh: 36; ARFGAP1 inhibitor: inactive; Calb FLC: inactive; sPLA2-III inh: inactive; SKKanGAS inh: inactive; ASAP1 inh confirm: inactive

What do the screens show for `COc1cccc(-c2ccc3c(c2)O[C@H](CN(C)C(=O)c2ccccc2F)[C@H](C)CN([C@H](C)CO)S3(=O)=O)c1`?
ASAP1 inh: 25.1; ARFGAP1 inhibitor: inactive; sPLA2-III inh: inactive; ASAP1 inh confirm: inactive

How did COc1ccc(C(=O)CSc2nnc(-c3cccnc3)n2-c2ccccc2)cc1 do in these assays?
sPLA2-III inh: inactive

Results for CC(C)c1ccc([C@@H]2O[C@H](CCc3ccccc3)Cc3[nH][nH]c(=O)c32)cc1 ?
ASAP1 inh: 28.4; ARFGAP1 inhibitor: inactive; sPLA2-III inh: inactive; ASAP1 inh confirm: inactive

Results for Cc1[nH]n(-c2ccccc2)c(=O)c1/C=N/c1ccccn1 ?
ASAP1 inh: inactive; ARFGAP1 inhibitor: inactive; Calb FLC: inactive; sPLA2-III inh: inactive; SKKanGAS inh: inactive

How did CCn1c(C)nc2c(=O)oc3ccccc3c21 do in these assays?
ASAP1 inh: inactive; ARFGAP1 inhibitor: inactive; Calb FLC: inactive; sPLA2-III inh: inactive; SKKanGAS inh: inactive

What do the screens show for `O=S1(=O)C[C@H](N2CCN(CCO)CC2)[C@@H](COCc2ccccc2)N1`?
ASAP1 inh: inactive; ARFGAP1 inhibitor: inactive; sPLA2-III inh: inactive

What do the screens show for `O=C(N[C@H](Cc1ccccc1)C(=O)NCCCc1ccccc1)[C@H]1O[C@@H](n2ccc(=O)[nH]c2=O)[C@H](O)[C@@H]1O`?
ASAP1 inh: inactive; ARFGAP1 inhibitor: inactive; sPLA2-III inh: inactive

How did O=C(O)C1[C@H]2C(=O)N(Cc3cccs3)C[C@]23C=C[C@H]1O3 (stereo partly specified) do in these assays?
ASAP1 inh: 24.8; ARFGAP1 inhibitor: inactive; Calb FLC: inactive; sPLA2-III inh: inactive; SKKanGAS inh: inactive; ASAP1 inh confirm: inactive

How did CCOC(=O)C1(C)CCCN1C(=O)c1ccc(C)cc1 (stereo unspecified) do in these assays?
ASAP1 inh: inactive; ARFGAP1 inhibitor: inactive; sPLA2-III inh: inactive

How did O=C(Cc1ccc(Cl)cc1)N/N=C/c1ccc(O)c(O)c1 do in these assays?
ASAP1 inh: inactive; ARFGAP1 inhibitor: inactive; sPLA2-III inh: inactive

Results for COc1ccccc1C(=O)OCn1nnc2ccccc2c1=O ?
ASAP1 inh: inactive; ARFGAP1 inhibitor: inactive; Calb FLC: inactive; sPLA2-III inh: inactive; SKKanGAS inh: inactive

Results for CN(CCO)c1cccc2c1S(=O)(=O)N(Cc1cn(Cc3ccc(F)cc3)nn1)Cc1ccccc1O2 ?
sPLA2-III inh: inactive

How did COc1ccc(C(=O)Nc2ccc(OCC(F)(F)C(F)F)c(C(F)(F)F)c2)cc1OC do in these assays?
ASAP1 inh: 26.5; ARFGAP1 inhibitor: inactive; Calb FLC: inactive; sPLA2-III inh: inactive; SKKanGAS inh: inactive; ASAP1 inh confirm: 26.2

What do the screens show for `Cc1cccc(OCc2nnc(SCC(=O)Nc3ccc(N4CCOCC4)cc3)o2)c1`?
ASAP1 inh: 32; ARFGAP1 inhibitor: inactive; Calb FLC: inactive; sPLA2-III inh: inactive; SKKanGAS inh: inactive; ASAP1 inh confirm: inactive

What do the screens show for `Cc1cc(C(=O)N/N=C/c2c(C)nn(-c3ccccc3)c2C)n[nH]1`?
ASAP1 inh: inactive; ARFGAP1 inhibitor: inactive; Calb FLC: inactive; sPLA2-III inh: inactive; SKKanGAS inh: inactive

How did CC(Oc1ccc(Cl)cc1Cl)c1nc(-c2ccc(NC(=O)c3ccncc3)cc2)no1 (stereo unspecified) do in these assays?
ASAP1 inh: 24.9; ARFGAP1 inhibitor: inactive; Calb FLC: inactive; sPLA2-III inh: inactive; SKKanGAS inh: inactive; ASAP1 inh confirm: inactive

What do the screens show for `CCOC(=O)N1CCN(C(=O)C[C@H]2C[C@@]3(C(=O)OC)C(=C[C@H](C(C)(C)C)O[C@@H]3C)N(Cc3cccc4ccccc34)C2=O)CC1`?
sPLA2-III inh: inactive

Results for Cc1ccccc1N1CCN(C(=O)CN2C(=O)c3ccccc3C2=O)CC1 ?
ASAP1 inh: 26.1; ARFGAP1 inhibitor: inactive; Calb FLC: inactive; sPLA2-III inh: inactive; SKKanGAS inh: inactive; ASAP1 inh confirm: inactive

Results for CC(C)=CCn1c2ccc(NC(=O)Nc3cccnc3)cc2c(=O)n1C ?
ASAP1 inh: 25; ARFGAP1 inhibitor: inactive; sPLA2-III inh: inactive; ASAP1 inh confirm: inactive

What do the screens show for `Cc1ccc(-n2c(SCC(=O)Nc3ccc4c(c3)OCCO4)nnc2-c2cccnc2)cc1`?
sPLA2-III inh: inactive

What do the screens show for `Cc1cc([N+](=O)[O-])c(C)cc1-c1ccc(/C=N/NC(=O)c2cccnc2)o1`?
ASAP1 inh: 25; ARFGAP1 inhibitor: inactive; Calb FLC: inactive; sPLA2-III inh: inactive; SKKanGAS inh: inactive; ASAP1 inh confirm: inactive

How did COc1ccc(C(=O)OCCCN(C)C2CN(Cc3cn(Cc4ccccc4F)nn3)S(=O)(=O)C2)cc1OC (stereo unspecified) do in these assays?
sPLA2-III inh: inactive

How did CC(=O)Nc1ccc(C(=O)Nc2cccc(-c3cnc4ccccc4n3)c2)cc1 do in these assays?
ASAP1 inh: 39.9; ARFGAP1 inhibitor: inactive; Calb FLC: inactive; sPLA2-III inh: inactive; SKKanGAS inh: inactive; ASAP1 inh confirm: 80.3

Results for COc1cc(NC(=O)C2CCCN(S(=O)(=O)c3ccc(Br)s3)C2)cc(OC)c1 (stereo unspecified) ?
sPLA2-III inh: inactive

How did Cc1ccc(S(=O)(=O)c2c(N)n(CCC(C)C)c3nc4ccccc4nc23)cc1 do in these assays?
ASAP1 inh: 25; ARFGAP1 inhibitor: inactive; Calb FLC: inactive; sPLA2-III inh: inactive; SKKanGAS inh: inactive; ASAP1 inh confirm: inactive

What do the screens show for `COc1ccc(N2CC(C(=O)Nc3nnc(SCC(=O)NCc4ccco4)s3)CC2=O)cc1` (stereo unspecified)?
ASAP1 inh: inactive; ARFGAP1 inhibitor: inactive; Calb FLC: inactive; sPLA2-III inh: inactive; SKKanGAS inh: inactive

How did Cn1ccc2c(-c3ccc4c(c3)OCCO4)cc3c(c21)C1CCC3C1 (stereo unspecified) do in these assays?
ASAP1 inh: inactive; ARFGAP1 inhibitor: inactive; sPLA2-III inh: inactive

Results for COc1ccc(NS(=O)(=O)c2ccc(NC(=S)NC(=O)C(C)C)cc2)cc1 ?
ASAP1 inh: 31; ARFGAP1 inhibitor: inactive; Calb FLC: inactive; sPLA2-III inh: inactive; SKKanGAS inh: inactive; ASAP1 inh confirm: inactive

How did CN(CCO)C1CN(Cc2cn(Cc3ccccc3F)nn2)S(=O)(=O)C1 (stereo unspecified) do in these assays?
sPLA2-III inh: inactive
